The text below walks through data of ChEMBL document CHEMBL4346709, “Design and Optimization Leading to an Orally Active TTK Protein Kinase Inhibitor with Robust Single Agent Efficacy” (J Med Chem, 2019).

The test system of data set [1] is CAL-51. Description: Antiproliferative activity against human CAL51 cells assessed as reduction in cell viability after 3 days by CellTiter-Glo reagent-based luminescent assay. Type of data set: functional. Particulars: CAL-51, 72 h.
In data set [2] the target is T1, Dual specificity protein kinase TTK (Homo sapiens, UniProt P33981).
T1 sequence (P33981 whole entry): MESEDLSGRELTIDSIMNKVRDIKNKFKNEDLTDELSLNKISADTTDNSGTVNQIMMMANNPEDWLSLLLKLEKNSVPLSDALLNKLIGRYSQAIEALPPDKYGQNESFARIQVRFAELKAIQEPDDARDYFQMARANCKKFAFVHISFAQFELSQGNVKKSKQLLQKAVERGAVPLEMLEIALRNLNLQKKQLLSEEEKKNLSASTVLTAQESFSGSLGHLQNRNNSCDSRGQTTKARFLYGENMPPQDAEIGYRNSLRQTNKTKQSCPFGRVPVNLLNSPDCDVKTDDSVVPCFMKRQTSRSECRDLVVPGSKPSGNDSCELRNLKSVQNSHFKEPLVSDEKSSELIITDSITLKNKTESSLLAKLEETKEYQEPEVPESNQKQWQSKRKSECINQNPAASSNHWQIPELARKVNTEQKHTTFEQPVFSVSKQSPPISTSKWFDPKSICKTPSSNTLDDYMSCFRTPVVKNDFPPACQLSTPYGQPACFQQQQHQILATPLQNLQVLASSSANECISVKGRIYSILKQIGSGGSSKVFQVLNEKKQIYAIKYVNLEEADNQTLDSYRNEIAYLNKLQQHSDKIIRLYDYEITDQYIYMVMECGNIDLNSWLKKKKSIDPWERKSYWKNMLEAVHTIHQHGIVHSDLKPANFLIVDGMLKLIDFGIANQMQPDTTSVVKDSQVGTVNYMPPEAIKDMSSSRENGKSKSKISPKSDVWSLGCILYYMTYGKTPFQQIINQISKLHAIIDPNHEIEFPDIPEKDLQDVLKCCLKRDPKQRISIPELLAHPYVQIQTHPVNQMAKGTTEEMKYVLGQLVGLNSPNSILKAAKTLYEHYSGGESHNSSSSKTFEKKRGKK
Description: Inhibition of TTK autophosphorylation in human CAL51 cells by radioimmuno-precipitation assay. The format is cell-based.

Data set [3] concerns the target T1, Dual specificity protein kinase TTK. Put plainly: Inhibition of TTK in human CAL51 cells assessed as decrease in phosphorylated KNL-1 T943 levels after 1 hr by Western blot analysis. The format is cell-based.
Data set [4] addresses Mitogen-activated protein kinase 8 (Homo sapiens, UniProt P45983). Description: Inhibition of recombinant human full length His-tagged JNK1 expressed in baculovirus expression system by Z'-LYTE assay.
For data set [5], the target named is Leucine-rich repeat serine/threonine-protein kinase 2 (Homo sapiens, UniProt Q5S007). Description: Inhibition of recombinant human GST-tagged LRRK2 catalytic domain (970 to 2527 residues) expressed in baculovirus expression system using LRRKtide as substrate measured after 1 hr by Alexa fluor-647 ADP tracer-based ADAPTA assay.
Sequence of Leucine-rich repeat serine/threonine-protein kinase 2 (Q5S007 whole entry, the tested form may be a part): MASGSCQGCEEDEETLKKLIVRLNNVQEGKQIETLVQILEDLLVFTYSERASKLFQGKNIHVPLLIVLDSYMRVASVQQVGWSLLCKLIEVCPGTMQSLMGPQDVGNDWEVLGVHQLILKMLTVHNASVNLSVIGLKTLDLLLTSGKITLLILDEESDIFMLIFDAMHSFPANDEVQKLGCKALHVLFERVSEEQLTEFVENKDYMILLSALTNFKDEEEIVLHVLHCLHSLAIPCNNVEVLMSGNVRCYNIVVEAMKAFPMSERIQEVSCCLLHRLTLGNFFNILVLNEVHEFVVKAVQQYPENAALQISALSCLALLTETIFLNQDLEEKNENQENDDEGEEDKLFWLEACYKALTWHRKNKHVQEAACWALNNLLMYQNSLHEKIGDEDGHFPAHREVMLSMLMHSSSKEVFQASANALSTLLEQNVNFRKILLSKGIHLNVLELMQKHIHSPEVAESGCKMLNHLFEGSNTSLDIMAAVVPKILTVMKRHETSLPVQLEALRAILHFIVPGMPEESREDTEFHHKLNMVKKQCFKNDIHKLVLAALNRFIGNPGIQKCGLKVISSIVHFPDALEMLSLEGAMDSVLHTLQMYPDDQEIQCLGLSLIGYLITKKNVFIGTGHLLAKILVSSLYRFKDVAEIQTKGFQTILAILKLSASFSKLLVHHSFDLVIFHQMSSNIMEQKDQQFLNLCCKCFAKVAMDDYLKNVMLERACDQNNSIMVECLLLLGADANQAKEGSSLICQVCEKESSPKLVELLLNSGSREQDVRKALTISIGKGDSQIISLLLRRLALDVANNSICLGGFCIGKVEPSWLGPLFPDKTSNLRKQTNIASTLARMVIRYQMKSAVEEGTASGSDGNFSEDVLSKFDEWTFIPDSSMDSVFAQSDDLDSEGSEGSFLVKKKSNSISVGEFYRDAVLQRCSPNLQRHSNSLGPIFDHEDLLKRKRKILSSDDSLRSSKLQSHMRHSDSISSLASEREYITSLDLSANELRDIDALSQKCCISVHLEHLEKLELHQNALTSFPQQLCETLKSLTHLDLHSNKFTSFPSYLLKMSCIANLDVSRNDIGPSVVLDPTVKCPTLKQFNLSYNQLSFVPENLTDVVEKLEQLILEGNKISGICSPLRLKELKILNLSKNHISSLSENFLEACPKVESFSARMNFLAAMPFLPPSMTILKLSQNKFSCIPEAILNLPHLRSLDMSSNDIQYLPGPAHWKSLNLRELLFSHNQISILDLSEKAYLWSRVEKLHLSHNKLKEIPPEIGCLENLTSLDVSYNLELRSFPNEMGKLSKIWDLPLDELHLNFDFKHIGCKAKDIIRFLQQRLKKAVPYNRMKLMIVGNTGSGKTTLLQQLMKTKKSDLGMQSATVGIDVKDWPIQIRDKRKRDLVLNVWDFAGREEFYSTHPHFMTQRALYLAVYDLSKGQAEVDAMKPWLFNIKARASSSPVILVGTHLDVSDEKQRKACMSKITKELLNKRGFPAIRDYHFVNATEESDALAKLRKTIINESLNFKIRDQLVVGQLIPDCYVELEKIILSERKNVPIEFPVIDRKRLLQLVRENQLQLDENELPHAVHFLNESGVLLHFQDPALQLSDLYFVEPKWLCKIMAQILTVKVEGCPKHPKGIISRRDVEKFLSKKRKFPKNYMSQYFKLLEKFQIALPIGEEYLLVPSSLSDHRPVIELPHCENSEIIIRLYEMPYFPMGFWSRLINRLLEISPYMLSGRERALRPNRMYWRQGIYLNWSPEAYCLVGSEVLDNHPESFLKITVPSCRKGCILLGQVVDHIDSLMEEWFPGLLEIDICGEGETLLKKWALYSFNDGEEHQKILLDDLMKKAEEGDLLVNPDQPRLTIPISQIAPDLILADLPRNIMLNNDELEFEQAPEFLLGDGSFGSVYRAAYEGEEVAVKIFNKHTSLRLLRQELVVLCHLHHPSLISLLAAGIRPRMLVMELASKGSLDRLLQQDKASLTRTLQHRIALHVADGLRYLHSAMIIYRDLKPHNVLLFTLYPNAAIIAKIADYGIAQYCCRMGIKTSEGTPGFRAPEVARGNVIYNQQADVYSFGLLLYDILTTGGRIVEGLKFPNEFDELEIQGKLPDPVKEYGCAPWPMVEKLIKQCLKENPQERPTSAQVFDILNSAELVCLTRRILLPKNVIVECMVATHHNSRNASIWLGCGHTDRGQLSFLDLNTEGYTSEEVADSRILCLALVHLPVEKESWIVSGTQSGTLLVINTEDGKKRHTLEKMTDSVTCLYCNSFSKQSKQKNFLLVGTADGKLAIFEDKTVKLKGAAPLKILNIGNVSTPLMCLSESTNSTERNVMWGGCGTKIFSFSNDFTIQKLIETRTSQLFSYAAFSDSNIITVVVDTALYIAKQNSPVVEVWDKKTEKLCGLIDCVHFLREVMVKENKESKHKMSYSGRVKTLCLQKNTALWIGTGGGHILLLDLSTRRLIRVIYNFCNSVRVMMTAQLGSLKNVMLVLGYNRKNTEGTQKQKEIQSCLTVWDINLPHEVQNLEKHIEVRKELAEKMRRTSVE
The target in data set [6] is Mitogen-activated protein kinase 10 (Homo sapiens, UniProt P53779). Description: Inhibition of recombinant human full length N-terminal GST-tagged JNK3 expressed in baculovirus expression system at 3 uM by Z'-LYTE assay relative to control. The gist of the method:
(§1)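 Kinase selectivity panel: single-point assessment at 3 µM, n=1.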

Data set [7] concerns the target T2, Testis-specific serine/threonine-protein kinase 1 (Homo sapiens) (UniProt Q9BXA7).
T2 sequence (whole entry): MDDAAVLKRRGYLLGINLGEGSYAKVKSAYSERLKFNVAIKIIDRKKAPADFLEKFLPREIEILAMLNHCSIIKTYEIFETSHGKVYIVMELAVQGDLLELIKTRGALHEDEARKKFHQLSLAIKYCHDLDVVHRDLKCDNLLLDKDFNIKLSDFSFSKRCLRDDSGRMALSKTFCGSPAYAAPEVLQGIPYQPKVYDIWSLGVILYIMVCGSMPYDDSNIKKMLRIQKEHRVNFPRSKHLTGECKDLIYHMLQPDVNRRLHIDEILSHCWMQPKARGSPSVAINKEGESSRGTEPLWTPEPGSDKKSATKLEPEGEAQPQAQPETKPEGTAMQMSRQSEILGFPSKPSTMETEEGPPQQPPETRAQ
Description: Inhibition of recombinant human full length His-tagged TSSK1 expressed in baculovirus expression system at 3 uM by Z'-LYTE assay relative to control. In a few lines:
as §1

For data set [8], the species on record is Homo sapiens. Description: Selectivity ratio of IC50 for recombinant human GST-tagged LRRK2 catalytic domain (970 to 2527 residues) expressed in baculovirus expression system to IC50 for inhibition of Kinase Tracer 236 binding to recombinant human full-length GST-tagged TTk expressed in baculovirus expression system.
For data set [9], the species on record is Homo sapiens. Put plainly: Selectivity ratio of IC50 for recombinant human full length His-tagged JNK1 expressed in baculovirus expression system to IC50 for inhibition of Kinase Tracer 236 binding to recombinant human full-length GST-tagged TTk expressed in baculovirus expression system.
Data set [10] is described as follows: Metabolic stability in human liver S9 fraction assessed as parent compound remaining after 60 mins. The format is ADME, subcellular. Particulars: read-out: Stability.
A short description of data set [11]: AUC in CB17 SCID mouse at 30 mg/kg, po. The format is ADME, organism-based. Particulars: in vivo. In a few lines:
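Oral PK in SCID mice at 30 mg/kg. Compound is formulated either in CMCT (0.5% CMC/0.25% tween-80) or in 5% TPGS, 10% captisol, 50 mM citrate buffer, depending on compound. Cmax and AUC are measured.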

Data set [12] is described as follows: Oral bioavailability in CB17 SCID mouse at 30 mg/kg. The format is ADME, organism-based. Particulars: in vivo.
For data set [13], the system named is CAL-51. Put plainly: Antitumor activity against human CAL51 cells xenografted in CB17 SCID mouse assessed as tumor growth inhibition at 30 mg/kg, po administered every seven days for 16 days and measured twice per week up to 31 days by caliper method relative to control. The format is functional. Particulars: CAL-51, po, read-out: TGI. The gist of the method:
(§2)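 Female CB17 SCID mice, 6-8 weeks old, inoculated subcutaneously with 2×10^6 CAL-51 cells. Oral dosing once weekly (QW) at 30-120 mg/kg, or 30 mg/kg BID QW, for 16 days, against vehicle control. Tumour long and short axes measured twice weekly by digital caliper; volume = width² × length/2. Values are TGI; data are mean ± SEM.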
In general terms: A xenograft is tissue or cells of one species grown in another, often human tumour cells in immunodeficient mice.

In data set [14] the test system is CAL-51. Put plainly: Antitumor activity against human CAL51 cells xenografted in CB17 SCID mouse assessed as tumor growth inhibition at 60 mg/kg, po administered every seven days for 16 days and measured twice per week up to 31 days by caliper method relative to control. The format is functional. Particulars: CAL-51, po, read-out: TGI. The gist of the method:
as §2

Data set [15] concerns CAL-51. Put plainly: Induction of apoptosis in human CAL51 cells xenografted in CB17 SCID mouse assessed as activation of cleaved caspase-3 at 30 mg/kg, po measured after 1 to 48 hrs by MSD electrochemiluminescent immunoassay relative to control. Type of data set: functional. The gist of the method:
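CB17 SCID mice bearing CAL-51 tumours of 300-500 mm3 given compound orally. At preset time points the mice were euthanised and the tumours dissected and snap-frozen in liquid nitrogen. pHH3 Ser10 or cleaved caspase measured by MSD electrochemiluminescent immunoassay kit. Data are mean ± SEM.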

The species entered for data set [16] is Homo sapiens. Description: Selectivity ratio of IC50 for inhibition of recombinant human GST-tagged LRRK2 G2019S mutant catalytic domain (970 to 2527 residues) expressed in baculovirus expression system to IC50 for inhibition of Kinase Tracer 236 binding to recombinant human full-length GST-tagged TTk expressed in baculovirus expression system.

Sequence of Mitogen-activated protein kinase 10 (P53779 whole entry): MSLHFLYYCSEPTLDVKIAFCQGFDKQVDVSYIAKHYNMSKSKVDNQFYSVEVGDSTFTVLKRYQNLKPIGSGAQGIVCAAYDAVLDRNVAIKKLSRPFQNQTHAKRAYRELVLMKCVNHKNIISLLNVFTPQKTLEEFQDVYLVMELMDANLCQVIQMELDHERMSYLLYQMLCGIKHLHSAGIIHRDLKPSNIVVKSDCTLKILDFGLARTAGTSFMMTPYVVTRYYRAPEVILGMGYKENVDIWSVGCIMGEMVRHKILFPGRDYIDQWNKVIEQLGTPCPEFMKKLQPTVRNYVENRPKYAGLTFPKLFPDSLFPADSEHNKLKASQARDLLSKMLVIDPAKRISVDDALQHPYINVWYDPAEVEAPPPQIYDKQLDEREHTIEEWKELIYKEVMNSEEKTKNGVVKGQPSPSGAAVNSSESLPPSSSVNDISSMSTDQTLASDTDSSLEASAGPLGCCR
Sequence of Mitogen-activated protein kinase 8 (P45983 whole entry, the tested form may be a part): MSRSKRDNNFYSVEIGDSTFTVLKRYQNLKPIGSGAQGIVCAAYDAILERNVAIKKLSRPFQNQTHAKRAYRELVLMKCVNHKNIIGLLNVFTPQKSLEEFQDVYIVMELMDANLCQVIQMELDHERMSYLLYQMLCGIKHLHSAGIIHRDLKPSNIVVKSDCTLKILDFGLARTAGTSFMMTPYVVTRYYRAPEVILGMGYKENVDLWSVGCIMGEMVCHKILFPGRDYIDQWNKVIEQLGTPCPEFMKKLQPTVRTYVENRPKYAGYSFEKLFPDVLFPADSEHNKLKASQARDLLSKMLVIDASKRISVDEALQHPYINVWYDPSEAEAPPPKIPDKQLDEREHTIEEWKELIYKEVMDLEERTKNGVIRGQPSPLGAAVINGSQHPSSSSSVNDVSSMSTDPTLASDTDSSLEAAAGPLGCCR

On to `C[C@@H](Oc1cc(C(=O)N(C)C)ccc1Nc1nc(O[C@H]2CC[C@@](C)(O)CC2)c2c(Cl)c[nH]c2n1)C(F)(F)F`, for which the IC50 is 10 nM in data set [1]; 9 nM in data set [2]; 30 nM in data set [3]; 0.032 nM in data set [4]; 0.001 nM in data set [5]. For the same compound, the inhibition in [6] and in data set [7] was above 80% in each case. For the same compound, the Ratio IC50 in data set [8], in data set [9] and in data set [16] was below 100 each time. Besides, the remaining at 1 h in data set [10] amounted to 65%. In data set [11], this compound came in with an area under the curve (AUC) of 22.5 µM·h. The compound also showed a bioavailability in data set [12] of 60%. Also, the inhibition in vivo at 30 mg/kg in data set [13] was found to be 59%. For the same compound, in data set [14], the inhibition in vivo at 60 mg/kg came to 65%. The Activity in [15] is listed as 250%.

For orientation: IC50 means the concentration needed to halve the response being measured. A word on the inhibition: it is the drop in the measured response relative to a control, in per cent. Broadly, the AUC is concentration integrated over time. Low values mean less exposure, high ones more exposure. As a reminder, the bioavailability is dose-corrected exposure relative to a reference, in per cent.
